What was measured:
Cricetulus griseus [1] = species on record: Cricetulus griseus; test: Inhibition of AHAT-catalyzed transacylation of 4-aminoazobenzene
Procedure, shortened: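 Partially purified hamster hepatic AHAT (2.5–3.75 mg protein) was preincubated 5 min with inhibitor (2.5 μmol in EtOH; 1 mM) before adding acyl-donor substrate (2.5 μmol) and 4-aminoazobenzene (0.375 μmol). The 2.5 mL mix held pyrophosphate pH 7, DTT and 1.15% KCl, at 37 °C in air. Stopped with TCA/EtOH; supernatant read spectrophotometrically (Booth). Percent inhibition vs control; three experiments in triplicate.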

Cricetulus griseus [2] = species on record: Cricetulus griseus; test: Percent inhibition against AHAT when compound 10 is used as substrate at 1 mM concentration
Procedure, shortened: (§1)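 Partially purified hamster hepatic AHAT; 1 mM inhibitor (final) in ethanol was preincubated with enzyme for 5 min, then acyl donor (2.5 μmol) and 4-aminoazobenzene (0.375 μmol) were added. Mix: pyrophosphate buffer pH 7, DTT, KCl, 2.5 mL, 37 °C in air, read after 10 min. TCA-ethanol stop; spectrophotometric read-out of transacetylation. % inhibition vs control; three experiments in triplicate.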

Cricetulus griseus [3] = species on record: Cricetulus griseus; test: Percent inhibition against AHAT when compound 8 is used as substrate at 1 mM concentration; procedure, shortened: as §1

Compound	Transacetylation rate (Cricetulus griseus [1])	inhibition (Cricetulus griseus [2])	inhibition (Cricetulus griseus [3])
CC(=O)N(O)c1ccc(-c2ccccc2)cc1	13.3 nmol/min/mg	–	–
p-Chloromercuribenzenesulfonate	–	96%	92%
O=C(CO)Nc1ccc(/C=C/c2ccccc2)cc1	0.18 nmol/min/mg	–	–
CC(=O)Nc1ccc(-c2ccccc2)cc1	0.27 nmol/min/mg	–	–
CC(=O)Nc1ccc(-c2ccccc2)cc1O	0.69 nmol/min/mg	–	–
CC(=O)N(O)c1ccc2c(c1)Cc1ccccc1-2	19.3 nmol/min/mg	–	–
CC(=O)Nc1ccc2c(c1O)Cc1ccccc1-2	0.11 nmol/min/mg	–	–
O=C(CO)Nc1ccc(-c2ccccc2)cc1	0.03 nmol/min/mg	–	–
O=C(CO)Nc1ccc2c(c1)Cc1ccccc1-2	0.02 nmol/min/mg	–	–
CC(=O)Nc1cc2c(cc1O)-c1ccccc1C2	0.05 nmol/min/mg	–	–
CC(=O)N(O)c1ccc(/C=C/c2ccccc2)cc1	9.73 nmol/min/mg	–	–
NC(=O)CI	–	99%	99%
CCN1C(=O)C=CC1=O	–	86%	77%

Reference: ChEMBL document CHEMBL1122423, “N-arylhydroxamic acid N,O-acyltransferase. Positional requirements for the substrate hydroxyl group” (J Med Chem, 1983)
